This is a sample that favours compounds with a hit; in the whole collection about 2.3% have one here.
LMPTP block – blocks human LMPTP phosphatase | P24666 | recombinant LMPTP-A, OMFP fluorogenic substrate, fluorescence intensity | AID 651560 | inhibition, % at 20 µM | 0.22% of 360,000 active;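 active = compounds that cut the enzyme signal by at least half of the control window in the single-dose screen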
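Assay system: LMPTP-A phosphatase enzyme | Input: 0.625 nM enzyme | Also added: Fluorogenic phosphatase substrate OMFP at 400 µM final | Compound dosing: One test concentration per compound, 20 µM, with 3% DMSO overall | Schedule: 50 min enzyme reaction at room temperature, protected from light | Signal: Fluorescence intensity | Benchmarks: no-enzyme and uninhibited controls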
DNMT1 inh – DNMT1 (human) enzyme inhibition; P26358; AID 588458; inhibition (reported as % activation of signal), % at 10 µM; DNMT1 molecular beacon, Hinp1I cleavage, fluorescence; 0.83% of 360,000 active; in the data active = inhibition above about 50%
STEP inh – blocks human striatal-enriched tyrosine phosphatase; P54829; recombinant STEP, OMFP fluorogenic substrate, fluorescence; inhibition, % at 20 µM; 0.25% of 360,000 active;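 active = inhibition at 20 µM, scaled per plate between control wells, above about 37%, limit read from the data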
Target sequence (P54829 whole entry, looked up): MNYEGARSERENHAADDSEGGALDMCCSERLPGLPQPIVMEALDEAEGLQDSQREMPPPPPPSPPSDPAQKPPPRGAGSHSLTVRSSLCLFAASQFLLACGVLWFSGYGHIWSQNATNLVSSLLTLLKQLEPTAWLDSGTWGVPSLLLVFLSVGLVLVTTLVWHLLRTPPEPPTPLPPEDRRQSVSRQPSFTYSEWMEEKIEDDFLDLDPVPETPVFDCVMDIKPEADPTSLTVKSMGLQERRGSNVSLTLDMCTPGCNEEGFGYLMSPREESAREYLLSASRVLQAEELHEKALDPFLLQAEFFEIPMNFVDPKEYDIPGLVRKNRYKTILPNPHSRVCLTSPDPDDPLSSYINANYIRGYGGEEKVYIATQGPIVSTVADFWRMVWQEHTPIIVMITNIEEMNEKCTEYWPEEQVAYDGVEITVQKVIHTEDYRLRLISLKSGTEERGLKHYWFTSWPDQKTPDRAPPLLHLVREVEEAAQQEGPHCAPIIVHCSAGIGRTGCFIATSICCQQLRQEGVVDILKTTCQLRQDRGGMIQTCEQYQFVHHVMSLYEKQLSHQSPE
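Assay system: isolated STEP enzyme. Buffer or medium: pH 6.0 Bis-Tris with DTT and Tween 20. Also added: fluorogenic phosphatase substrate OMFP at 25 µM final. Dosing: 20 µM, 1% DMSO. Timing: 20 min reaction, room temperature, in the dark. Measured by: fluorescence intensity, excitation 480 nm, emission 540 nm. Evaluation: normalized % inhibition.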
Rpn11 block – inhibitors of human proteasome Rpn11. human 26S proteasome, Ub4-pepOG fluorescence polarization; 20S core pre-blocked with epoxomicin. O00487. inhibition, % at 20 µM. 0.59% of 360,000 active. AID 588493;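 active = inhibition at 20 µM, scaled to each plate's controls, above about 33%, limit read from the data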
SUMO1 PPI mod – alters human SUMO1 binding to SIM partners; P63165; inhibition, % at 20 µM; 0.33% of 360,000 active; SUMO1 binding to a labelled peptide, TR-FRET, 1 h; in the data active = inhibition above about 37%
Target sequence (P63165 whole entry, looked up): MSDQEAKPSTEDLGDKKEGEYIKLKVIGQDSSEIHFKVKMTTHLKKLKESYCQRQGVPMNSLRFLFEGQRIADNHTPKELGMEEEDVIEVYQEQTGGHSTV
Scp-1 inhibitor – blocks human Scp-1 phosphatase activity | Recombinant Scp1, phosphopeptide, malachite green phosphate absorbance | 0.88% of 340,000 active | inhibition, % at 20 µM | AID 493091;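 active = inhibition above about 50% at 20 µM, limit read from the data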
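System: truncated SCP-1 phosphatase (76-261aa); medium: Tris acetate buffer pH 5.5 with MgCl2 and Tween-20; incubation: 45 min room-temperature reaction, 5 min colour, 30 min stabiliser; compound: single 20 µM dose, 1% DMSO; reagent: Phosphorylated 17-residue peptide substrate; read-out: % inhibition at 20 µM; technique: colorimetric free-phosphate detection, absorbance 630 nm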
Beacon interf DR – shows spectral interference in the DNMT1 beacon assay; molecular beacon fluorescence, spectral interference counter-screen; IC50, µM; 200 tested, under 10 active; shares compounds with DNMT1 inh; call rule not given here
DNMT1 confirm – DNMT1 inhibition confirmation, single concentration; shares compounds with DNMT1 inh; inhibition, % at 10 µM; AID 602385; DNMT1 molecular beacon HinP1I cleavage, fluorescence; 8% of 2,300 active;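 active = average inhibition of at least 30% in the single-concentration confirmation test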
DNMT1 interf – beacon fluorescence artifact counter-screen; shares compounds with DNMT1 inh; 1% of 2,300 active; DNMT1 molecular beacon spectral interference counterscreen, fluorescence 485/520; activation (fluorescence interference), % at 10 µM;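 active = activation of at least 30% at 10 µM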;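 also: DNMT1 catalytic domain with a HinP1I cleavage step and a FAM/dabcyl DNA beacon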
Large screens that a line does not name were inactive (follow-up assays come after a bar, where shown).

CC(=O)Nc1ccc(S(=O)(=O)N2CCN(C(=O)C3COc4ccccc4O3)CC2)cc1 (centres undefined)	none
O=C(COC(=O)c1cc(Br)ccc1Cl)NC1CCCC1	none
CC(=O)c1ccc(NC(=O)CN2CCN(c3ccccc3)CC2)cc1	none
COc1cc(/C=C(/C#N)c2nc3ccccc3[nH]2)ccc1OCC(=O)Nc1ccccc1C	DNMT1 inh 52 | DNMT1 confirm inactive | DNMT1 interf inactive
NC(=O)CC(NC(=O)Cc1cccc2ccccc12)c1ccc(NC2CCCCC2)c([N+](=O)[O-])c1 (centres undefined)	DNMT1 inh 64.3 | DNMT1 confirm inactive | DNMT1 interf inactive
CC1(C(=O)NNC(=O)c2ccc(=O)oc2)CC1Br (centres undefined)	DNMT1 inh 74.6 | DNMT1 confirm inactive | DNMT1 interf inactive
Cc1cccc(N2CC(C(=O)Nc3nnc(SCC(=O)Nc4nccs4)s3)CC2=O)c1 (centres undefined)	DNMT1 inh 53 | DNMT1 confirm inactive | DNMT1 interf inactive
C=C(C)C(=O)Oc1ccc(N2C(=O)[C@@H]3C4C=CC(C4)[C@@H]3C2=O)cc1	none
Cc1ccc(S(=O)(=O)N2CCN(C(=O)CN3CCCSc4ccccc43)CC2)cc1	none
N=C1/C(=C\c2ccc(SCc3ccccc3)o2)C(=O)N=C2SC=NN12	none
N#CC(C(=O)Nc1ccc(Cl)c(Cl)c1)=C1Nc2ccccc2N1	DNMT1 inh 65.1 | DNMT1 confirm inactive | DNMT1 interf inactive
O=C(C1=C(O)C(=O)N(Cc2ccco2)C1c1cccc(O)c1)c1ccco1 (centres undefined)	DNMT1 inh 81 | DNMT1 confirm inactive | DNMT1 interf inactive
C=CCn1c(=NC(=O)C2CCCCC2)sc2cc(NC(C)=O)ccc21	DNMT1 inh 51 | DNMT1 confirm inactive | DNMT1 interf inactive
O=C(NCCCO)c1ccc2nc(-c3ccco3)c(-c3ccco3)nc2c1	SUMO1 PPI mod 45.0 | DNMT1 confirm inactive | DNMT1 interf inactive
CCOC(=O)/C(=C/C=C1\Sc2cc(C)c(C)cc2N1CC)C(C)=O	none (not shown: Rpn11 block)
c1ccc(-c2nc(-c3ccco3)n3ccccc23)cc1	DNMT1 inh 57 | DNMT1 confirm inactive | DNMT1 interf inactive
Cn1c(=O)[nH]c(=O)c2c1nc(N1CCOCC1)n2CCSc1nc2ccccc2[nH]1	none
C(=N\Nc1nc(-c2ccccc2)cs1)/c1cccs1	none
CN1CCN(Cn2cc(/C=C/C(=O)c3ccccc3)c3ccccc32)CC1	none
CCNC(=O)N(C)C[C@H]1N[C@@](CC)(C(=O)OC)[C@H]2C(=O)N(Cc3ccccc3)C(=O)[C@@H]12	none
CCc1noc(C)c1C(=O)Nc1cc(Cl)ccc1-n1cncn1	none
Cc1ccc(C)c(NC(=O)Cn2nnc(-c3ccc(N4CCOCC4)cc3)n2)c1	none
CCCc1c(C(=O)N/N=C/C=C/c2ccccc2)nnn1-c1nonc1N	DNMT1 inh 51 (no result: Scp-1 inhibitor) | DNMT1 confirm inactive | DNMT1 interf inactive
CC1(CCc2ccccc2)NC(=O)N(CC(=O)Nc2ccc(S(N)(=O)=O)cc2)C1=O (centres undefined)	none
Cc1nn(-c2ccc(F)cc2)c(Cl)c1C(=O)NCC1CCCO1 (centres undefined)	none
S=c1[nH]nc(-c2cccc(Cl)c2)n1/N=C/c1ccc(-c2ccccc2Br)o1	DNMT1 inh 62.2 | DNMT1 confirm inactive | DNMT1 interf inactive
CCOc1ccccc1-n1nnnc1SCC(=O)NC(=O)NCc1ccco1	DNMT1 inh 59.6 | DNMT1 confirm inactive | DNMT1 interf inactive
CC(C)(C)S(=O)N1Cc2cc(C(=O)O)nc(-c3cccc(-c4cc5ccccc5o4)c3)c2[C@H]1CCO (some centres undefined)	none (no result: Scp-1 inhibitor)
CC(=O)Nc1ccc(S(=O)(=O)N(C)CC(=O)N(C)Cc2sccc2C)cc1	none
COc1ccc(/C=C/C(=O)NC(=S)Nc2cc3oc4ccccc4c3cc2OC)cc1	DNMT1 inh 57 | DNMT1 confirm inactive | DNMT1 interf inactive
Cc1cc(C(=O)C(C)Cl)c(C)n1Cc1ccco1 (centres undefined)	DNMT1 inh 65.2 | DNMT1 confirm inactive | DNMT1 interf inactive
O=C(c1cccc(C(F)(F)F)c1)N1CCOc2ccccc21	DNMT1 inh 54 | DNMT1 confirm inactive | DNMT1 interf inactive
COc1ccc(/C=N/NC(=O)c2cccnc2)cc1CN1CCCc2ccccc21	none
O=C(Nc1nc(-c2ccccn2)cs1)c1cc2ccccc2o1	none
COc1cc(/C=C(\C#N)c2nc3ccccc3s2)ccc1OCC(=O)Nc1ccccc1	DNMT1 inh 57 (not shown: Rpn11 block) | DNMT1 confirm inactive | DNMT1 interf inactive
NS(=O)(=O)c1ccc(NC(=S)NNC(=O)c2ccc(Br)o2)cc1	none
COc1cc2c(cc1NC(=O)Nc1ccc(F)cc1)oc1ccccc12	DNMT1 inh 83 | DNMT1 confirm inactive | DNMT1 interf inactive
O=C(O)c1ccccc1C(=O)Nc1ccc(Oc2ccccc2)cc1	none
CC(=O)Nc1ccc(-c2ccnc3c2CC(C(=O)NCc2ccccc2)O3)cc1 (centres undefined)	none (no result: Scp-1 inhibitor)
NC(=O)CC(NC(=O)Cc1cccc2ccccc12)c1ccc(NCCOc2ccccc2)c([N+](=O)[O-])c1 (centres undefined)	DNMT1 inh 51.1 | DNMT1 confirm inactive | DNMT1 interf inactive
Fc1ccc(Oc2ncccn2)c(F)c1	none
COc1ccc2[nH]c(C(=O)NCc3ccccc3)c(C)c2c1	DNMT1 inh 70 | DNMT1 confirm inactive | DNMT1 interf inactive
Cc1cc2oc3ccc(NCCCn4ccnc4)cc3c(=O)c2cc1C	DNMT1 inh 56 (not shown: Rpn11 block) | DNMT1 confirm inactive | DNMT1 interf inactive
Cc1cc2cc(C)c3nnc(SCC(=O)Nc4ccc(S(=O)(=O)N5CCCCC5)cc4)n3c2cc1C	DNMT1 inh 56.0 | DNMT1 confirm inactive | DNMT1 interf inactive
Cc1ccc(-n2nc3c4c(cccc4c2=O)-c2ccccc2-3)cc1	DNMT1 inh 52 | DNMT1 confirm inactive | DNMT1 interf inactive
COc1ccc2nc(-c3ccco3)c(-c3ccco3)nc2c1	LMPTP block 54, DNMT1 inh 98, SUMO1 PPI mod 44, Scp-1 inhibitor 77 | DNMT1 confirm inactive | DNMT1 interf inactive
Cc1ccc(C(=O)OCC(=O)NCc2ccco2)s1	DNMT1 inh 58 | DNMT1 confirm inactive | DNMT1 interf inactive
O=C(c1ccc(F)cc1Cl)N1CCN(S(=O)(=O)c2cccs2)CC1	none
O=C(Nc1ccc(NC(=O)c2ccco2)cc1)c1ccco1	none
Oc1[nH]c2ccccc2c1N=Nc1ccc(F)cc1	DNMT1 inh 63 (not shown: Rpn11 block) | Beacon interf DR 20 | DNMT1 confirm 31 | DNMT1 interf inactive
O=C(CCNS(=O)(=O)c1ccc(Br)cc1)NCCc1ccccc1	none
N#Cc1c(N)n(CCc2ccc(F)cc2)c2nc3ccccc3nc12	DNMT1 inh 71 | DNMT1 confirm inactive | DNMT1 interf inactive

Assay outcomes: PubChem, Sanford-Burnham Center for Chemical Genomics
